≈ marks a conversion by molar mass, not a printed value.
Assays:
Assay type in all cases: functional
Staphylococcus aureus = experiment: Antimicrobial activity against Staphylococcus aureus ATCC 25923 after 18 to 48 hrs by serial dilution method
Streptococcus pyogenes = experiment: Antimicrobial activity against Streptococcus pyogenes clinical isolate after 18 to 48 hrs by serial dilution method
Pseudomonas aeruginosa = experiment: Antimicrobial activity against Pseudomonas aeruginosa ATCC 27853 after 18 to 48 hrs by serial dilution method
Klebsiella pneumoniae = experiment: Antimicrobial activity against Klebsiella pneumoniae clinical isolate after 18 to 48 hrs by serial dilution method
Escherichia coli = experiment: Antimicrobial activity against Escherichia coli ATCC 25922 after 18 to 48 hrs by serial dilution method
[1] = tested on: Mycobacterium tuberculosis; experiment: Antimicrobial activity against Mycobacterium tuberculosis H37Rv ATCC 27294 after 7 days by resazurin assay; conditions: H37Rv ATCC 27294, 168 h
Procedure, shortened: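 M. tuberculosis H37Rv ATCC 27294 culture diluted into fresh medium in 96-well microtitre plates. Compounds were taken from 2 mg/mL stocks in DMF, with DMF-only control tubes and rifampicin and isoniazid as references. Plates were incubated 37 °C for 7 days, then 0.01% aqueous resazurin was added and read after 1 h at 37 °C. MIC is the lowest concentration preventing the blue-to-pink change.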

[2] = tested on: Mycolicibacterium smegmatis; experiment: Antimicrobial activity against Mycobacterium smegmatis ATCC 19420 after 7 days by resazurin assay; conditions: ATCC 19420, 168 h
Procedure, shortened: (§1)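 Resazurin microplate assay. Culture added to fresh medium in 96-well plates. Compound stocks 2 mg/mL in DMF. DMF-only controls, with rifampicin and isoniazid as references. Incubated 7 days at 37 °C, then 0.01% resazurin in water added. Blue-to-pink change read after 1 h at 37 °C. MIC taken as the lowest concentration preventing the colour change.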

[3] = tested on: Mycolicibacterium fortuitum; experiment: Antimicrobial activity against Mycobacterium fortuitum ATCC 19542 after 7 days by resazurin assay; conditions: ATCC 19542, 168 h; procedure, shortened: as §1
[4] = tested on: Mycobacterium tuberculosis; experiment: Antimicrobial activity against Mycobacterium tuberculosis H37Rv ATCC 27294 assessed as growth inhibition after 7 days by resazurin assay

## COc1ccc2nc(C)cc(N3CC(CNC(=O)C4CCC4)OC3=O)c2c1 (stereo unspecified)
Staphylococcus aureus
  MIC: 1.6 µg/mL (≈ 4.33 µM)
Streptococcus pyogenes
  MIC: 1.6 µg/mL (≈ 4.33 µM)
Pseudomonas aeruginosa
  MIC: 3.12 µg/mL (≈ 8.46 µM)
Klebsiella pneumoniae
  MIC: 6.25 µg/mL (≈ 16.9 µM)
Escherichia coli
  MIC: 1.6 µg/mL (≈ 4.33 µM)
[1]
  MIC: 2.5 µg/mL (≈ 6.77 µM)
[2]
  MIC: 100 µg/mL (≈ 271 µM)
[3]
  MIC: 100 µg/mL (≈ 271 µM)
[4]
  growth inhibition (GI): 85%

## COc1ccc2nc(C)cc(N3CC(CNC(C)=O)OC3=O)c2c1 (stereo unspecified)
Staphylococcus aureus
  MIC: 0.8 µg/mL (≈ 2.43 µM)
Streptococcus pyogenes
  MIC: 0.2 µg/mL (≈ 0.607 µM)
Pseudomonas aeruginosa
  MIC: 0.4 µg/mL (≈ 1.21 µM)
Klebsiella pneumoniae
  MIC: 0.1 µg/mL (≈ 0.304 µM)
Escherichia coli
  MIC: 0.2 µg/mL (≈ 0.607 µM)
[1]
  MIC: 0.625 µg/mL (≈ 1.9 µM)
[2]
  MIC: 2.5 µg/mL (≈ 7.59 µM)
[3]
  MIC: 10 µg/mL (≈ 30.4 µM)
[4]
  growth inhibition (GI): 95%

## COc1ccc2nc(C)cc(NC(=O)CN3CC(CN4CCCCC4)OC3=O)c2c1 (stereo unspecified)
Staphylococcus aureus
  MIC: 3.12 µg/mL (≈ 7.58 µM)
Streptococcus pyogenes
  MIC: 6.25 µg/mL (≈ 15.2 µM)
Pseudomonas aeruginosa
  MIC: 3.12 µg/mL (≈ 7.58 µM)
Klebsiella pneumoniae
  MIC: > 12.5 µg/mL
Escherichia coli
  MIC: > 12.5 µg/mL
[1]
  MIC: 100 µg/mL (≈ 242 µM)
[2]
  MIC: 100 µg/mL (≈ 242 µM)
[3]
  MIC: 100 µg/mL (≈ 242 µM)
[4]
  growth inhibition (GI): 0%

## CO[C@H]1/C=C/O[C@@]2(C)Oc3c(C)c(O)c4c(O)c(c(/C=N/N5CCN(C)CC5)c(O)c4c3C2=O)NC(=O)/C(C)=C\C=C\[C@H](C)[C@H](O)[C@@H](C)[C@@H](O)[C@@H](C)[C@H](OC(C)=O)[C@@H]1C [RIFAMPIN]
[1]
  MIC: 0.5 µg/mL (≈ 0.608 µM)
[2]
  MIC: 1.5 µg/mL (≈ 1.82 µM)
[3]
  MIC: 1.5 µg/mL (≈ 1.82 µM)
[4]
  growth inhibition (GI): >95%

## COc1ccc2nc(C)cc(NC(=O)CN3CC(CNCC4CCCCC4)OC3=O)c2c1 (stereo unspecified)
Staphylococcus aureus
  MIC: 6.25 µg/mL (≈ 14.2 µM)
Streptococcus pyogenes
  MIC: 1.6 µg/mL (≈ 3.63 µM)
Pseudomonas aeruginosa
  MIC: > 12.5 µg/mL
Klebsiella pneumoniae
  MIC: 6.25 µg/mL (≈ 14.2 µM)
Escherichia coli
  MIC: 6.25 µg/mL (≈ 14.2 µM)
[1]
  MIC: 100 µg/mL (≈ 227 µM)
[2]
  MIC: 100 µg/mL (≈ 227 µM)
[3]
  MIC: 100 µg/mL (≈ 227 µM)
[4]
  growth inhibition (GI): 0%

## CCc1ccc(C(=O)NCC2CN(c3cc(C)nc4ccc(OC)cc34)C(=O)O2)cc1 (stereo unspecified)
Staphylococcus aureus
  MIC: 1.6 µg/mL (≈ 3.81 µM)
Streptococcus pyogenes
  MIC: 6.25 µg/mL (≈ 14.9 µM)
Pseudomonas aeruginosa
  MIC: > 12.5 µg/mL
Klebsiella pneumoniae
  MIC: 1.6 µg/mL (≈ 3.81 µM)
Escherichia coli
  MIC: 3.12 µg/mL (≈ 7.45 µM)
[1]
  MIC: 100 µg/mL (≈ 238 µM)
[2]
  MIC: 100 µg/mL (≈ 238 µM)
[3]
  MIC: 100 µg/mL (≈ 238 µM)
[4]
  growth inhibition (GI): 0%

## COc1ccc2nc(C)cc(NC(=O)CN3CC(CN4CCN(C(C)=O)CC4)OC3=O)c2c1 (stereo unspecified)
Staphylococcus aureus
  MIC: 0.8 µg/mL (≈ 1.76 µM)
Streptococcus pyogenes
  MIC: 0.8 µg/mL (≈ 1.76 µM)
Pseudomonas aeruginosa
  MIC: 1.6 µg/mL (≈ 3.51 µM)
Klebsiella pneumoniae
  MIC: 1.6 µg/mL (≈ 3.51 µM)
Escherichia coli
  MIC: 1.6 µg/mL (≈ 3.51 µM)
[1]
  MIC: 5 µg/mL (≈ 11 µM)
[2]
  MIC: 100 µg/mL (≈ 220 µM)
[3]
  MIC: 100 µg/mL (≈ 220 µM)
[4]
  growth inhibition (GI): 80%

## CCN1CCN(CC2CN(CC(=O)Nc3cc(C)nc4ccc(OC)cc34)C(=O)O2)CC1 (stereo unspecified)
Staphylococcus aureus
  MIC: 0.8 µg/mL (≈ 1.81 µM)
Streptococcus pyogenes
  MIC: 0.2 µg/mL (≈ 0.453 µM)
Pseudomonas aeruginosa
  MIC: 0.8 µg/mL (≈ 1.81 µM)
Klebsiella pneumoniae
  MIC: 1.6 µg/mL (≈ 3.62 µM)
Escherichia coli
  MIC: 1.6 µg/mL (≈ 3.62 µM)
[1]
  MIC: 10 µg/mL (≈ 22.6 µM)
[2]
  MIC: 100 µg/mL (≈ 226 µM)
[3]
  MIC: 100 µg/mL (≈ 226 µM)
[4]
  growth inhibition (GI): 85%

## COc1ccc2nc(C)cc(N3CC(CNC(=O)c4ccccc4F)OC3=O)c2c1 (stereo unspecified)
Staphylococcus aureus
  MIC: 1.6 µg/mL (≈ 3.91 µM)
Streptococcus pyogenes
  MIC: 3.12 µg/mL (≈ 7.63 µM)
Pseudomonas aeruginosa
  MIC: 3.12 µg/mL (≈ 7.63 µM)
Klebsiella pneumoniae
  MIC: 6.25 µg/mL (≈ 15.3 µM)
Escherichia coli
  MIC: 6.25 µg/mL (≈ 15.3 µM)
[1]
  MIC: 1 µg/mL (≈ 2.44 µM)
[2]
  MIC: 5 µg/mL (≈ 12.2 µM)
[3]
  MIC: 10 µg/mL (≈ 24.4 µM)
[4]
  growth inhibition (GI): 90%

## CCN(CC)CC1CN(CC(=O)Nc2cc(C)nc3ccc(OC)cc23)C(=O)O1 (stereo unspecified)
Staphylococcus aureus
  MIC: 1.6 µg/mL (≈ 4 µM)
Streptococcus pyogenes
  MIC: 3.12 µg/mL (≈ 7.8 µM)
Pseudomonas aeruginosa
  MIC: 0.4 µg/mL (≈ 0.999 µM)
Klebsiella pneumoniae
  MIC: 0.1 µg/mL (≈ 0.25 µM)
Escherichia coli
  MIC: 0.4 µg/mL (≈ 0.999 µM)
[1]
  MIC: 1 µg/mL (≈ 2.5 µM)
[2]
  MIC: 10 µg/mL (≈ 25 µM)
[3]
  MIC: 10 µg/mL (≈ 25 µM)
[4]
  growth inhibition (GI): 90%

## COc1ccc2nc(C)cc(N3CC(CNC(=O)c4ccccc4)OC3=O)c2c1 (stereo unspecified)
Staphylococcus aureus
  MIC: 3.12 µg/mL (≈ 7.98 µM)
Streptococcus pyogenes
  MIC: 3.12 µg/mL (≈ 7.98 µM)
Pseudomonas aeruginosa
  MIC: > 12.5 µg/mL
Klebsiella pneumoniae
  MIC: 6.25 µg/mL (≈ 16 µM)
Escherichia coli
  MIC: > 12.5 µg/mL
[1]
  MIC: 100 µg/mL (≈ 255 µM)
[2]
  MIC: 100 µg/mL (≈ 255 µM)
[3]
  MIC: 100 µg/mL (≈ 255 µM)
[4]
  growth inhibition (GI): 0%

## COc1ccc(C(=O)NCC2CN(c3cc(C)nc4ccc(OC)cc34)C(=O)O2)cc1 (stereo unspecified)
Staphylococcus aureus
  MIC: 0.8 µg/mL (≈ 1.9 µM)
Streptococcus pyogenes
  MIC: 0.4 µg/mL (≈ 0.949 µM)
Pseudomonas aeruginosa
  MIC: 0.2 µg/mL (≈ 0.475 µM)
Klebsiella pneumoniae
  MIC: 0.1 µg/mL (≈ 0.237 µM)
Escherichia coli
  MIC: 0.2 µg/mL (≈ 0.475 µM)
[1]
  MIC: 5 µg/mL (≈ 11.9 µM)
[2]
  MIC: 5 µg/mL (≈ 11.9 µM)
[3]
  MIC: 10 µg/mL (≈ 23.7 µM)
[4]
  growth inhibition (GI): 85%

## COc1ccc2nc(C)cc(N3CC(CNC(=O)c4ccc(C)cc4)OC3=O)c2c1 (stereo unspecified)
Staphylococcus aureus
  MIC: 3.12 µg/mL (≈ 7.71 µM)
Streptococcus pyogenes
  MIC: 1.6 µg/mL (≈ 3.95 µM)
Pseudomonas aeruginosa
  MIC: 3.12 µg/mL (≈ 7.71 µM)
Klebsiella pneumoniae
  MIC: 3.12 µg/mL (≈ 7.71 µM)
Escherichia coli
  MIC: 3.12 µg/mL (≈ 7.71 µM)
[1]
  MIC: 100 µg/mL (≈ 247 µM)
[2]
  MIC: 100 µg/mL (≈ 247 µM)
[3]
  MIC: 100 µg/mL (≈ 247 µM)
[4]
  growth inhibition (GI): 0%

## NNC(=O)c1ccncc1 [ISONIAZID]
[1]
  MIC: 0.7 µg/mL (≈ 5.1 µM)
[2]
  MIC: 50 µg/mL (≈ 365 µM)
[3]
  MIC: 12.5 µg/mL (≈ 91.1 µM)
[4]
  growth inhibition (GI): >95%
